Assay results published in ChEMBL document CHEMBL5096173, “Anti-SARS-CoV-2 Activity of Andrographis paniculata Extract and Its Major Component Andrographolide in Human Lung Epithelial Cells and Cytotoxicity Evaluation in Major Organ Cell Representatives” (J Nat Prod, 2021).

Experiments:
SARS-CoV-2 [1] = assay: Antiviral activity against SARS CoV-2 (01/human/Jan2020/Thailand) infected in African green monkey Vero E6 cells for assessed as inhibition of viral replication preincubated for 1 hr followed by viral adsorption for 2 hrs and measured after 48 hrs by hoechst staining based analysis; format: functional, organism-based; details: Severe acute respiratory syndrome coronavirus 2, (01/human/Jan2020/Thailand), Vero C1008
SARS-CoV-2 [2] = assay: Antiviral activity against SARS CoV-2 (01/human/Jan2020/Thailand) infected in African green monkey Vero E6 cells assessed as inhibition of viral replication pre-infected with cells for 2 hrs followed by compound addition and measured after 48 hrs post infection by plague assay; format: functional, organism-based; details: Severe acute respiratory syndrome coronavirus 2, (01/human/Jan2020/Thailand), Vero C1008
Caco-2 = assay: Cytotoxicity against human Caco-2 cells assessed as reduction in cell viability incubated for 48 hrs by MTT assay; format: functional
How it was run: (§1)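 Cells plated at 5×10^4/well and exposed 48 h to 0–100 µM (or extract 0–100 µg/mL). MTT added at 0.5 mg/mL final for 4 h at 37 °C, formazan dissolved in DMSO, absorbance read at 570 nm. Data normalised to solvent control and CC50 fitted.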

SARS-CoV-2 [3] = assay: Antiviral activity against SARS CoV-2 (01/human/Jan2020/Thailand) infected in human Calu-3 cells for 2 hrs assessed as reduction in extracellular viral RNA measured after 48 hrs post infection by qRT-PCR analysis; format: functional, organism-based; details: Severe acute respiratory syndrome coronavirus 2, dose 0.1-100 µg/ml, DDE = dose-dependent effect
[4] = Selectivity index, ratio of CC50 for human Caco-2 to IC50 for SARS CoV-2 (01/human/Jan2020/Thailand) infected in African green monkey Vero E6 cells; format: toxicity; details: Caco-2 cells, read-out: Ratio CC50/IC50
[5] = Selectivity index, ratio of CC50 for human SH-SY5Y to IC50 for SARS CoV-2 (01/human/Jan2020/Thailand) infected in African green monkey Vero E6 cells; format: toxicity; details: read-out: Ratio CC50/IC50
HepG2 = assay: Cytotoxicity against human HepG2 cells assessed as reduction in cell viability incubated for 48 hrs by MTT assay; format: functional; how it was run: as §1
SH-SY5Y = assay: Cytotoxicity against human SH-SY5Y cells assessed as reduction in cell viability incubated for 48 hrs by MTT assay; format: functional; how it was run: as §1
[6] = Selectivity index, ratio of CC50 for human imHC to IC50 for SARS CoV-2 (01/human/Jan2020/Thailand) infected in African green monkey Vero E6 cells; format: toxicity; details: read-out: Ratio CC50/IC50
[7] = Selectivity index, ratio of CC50 for human HK-2 to IC50 for SARS CoV-2 (01/human/Jan2020/Thailand) infected in African green monkey Vero E6 cells; format: toxicity; details: HK-2 cells, read-out: Ratio CC50/IC50
SARS-CoV-2 [8] = assay: Antiviral activity against SARS CoV-2 (01/human/Jan2020/Thailand) infected in African green monkey Vero E6 cells for 2 hrs assessed as inhibition of viral replication measured after 48 hrs post infection by IFA assay; format: functional, organism-based; details: Severe acute respiratory syndrome coronavirus 2, (01/human/Jan2020/Thailand), Vero C1008
SARS-CoV-2 [9] = assay: Antiviral activity against SARS CoV-2 (01/human/Jan2020/Thailand) infected in human Calu-3 cells for 2 hrs assessed as inhibition of viral replication measured after 48 hrs post infection by IFA assay; format: functional, organism-based; details: for IC50: Severe acute respiratory syndrome coronavirus 2, (01/human/Jan2020/Thailand)
[10] = biological target: Replicase polyprotein 1ab (Severe acute respiratory syndrome coronavirus 2, UniProt P0DTD1); assay: Inhibition of C-terminal His 6 tagged SARS CoV-2 main protease transfected in Escherichia coli BL21 (DE3); design: species or system Severe acute respiratory syndrome-related coronavirus
[11] = Selectivity index, ratio of CC50 for human HepG2 to IC50 for SARS CoV-2 (01/human/Jan2020/Thailand) infected in African green monkey Vero E6 cells; format: toxicity; details: read-out: Ratio CC50/IC50
HK-2 = assay: Cytotoxicity against human HK-2 cells assessed as reduction in cell viability incubated for 48 hrs by MTT assay; format: toxicity, cell-based; details: hk-2, 48 h; how it was run: as §1
SARS-CoV-2 [12] = assay: Antiviral activity against SARS CoV-2 (01/human/Jan2020/Thailand) infected in human Calu-3 cells for 2 hrs assessed as inhibition of viral replication measured after 48 hrs post infection by plague assay; format: functional, organism-based; details: Severe acute respiratory syndrome coronavirus 2, (01/human/Jan2020/Thailand)
Calu-3 = assay: Cytotoxicity against human Calu-3 cells assessed as reduction in cell viability incubated for 48 hrs by MTT assay; format: functional; how it was run: as §1
[13] = Selectivity index, ratio of CC50 for human Calu-3 to IC50 for SARS CoV-2 (01/human/Jan2020/Thailand) infected in African green monkey Vero E6 cells; format: toxicity; details: Calu-3 cells, read-out: Ratio CC50/IC50
[14] = Cytotoxicity against human imHC cells assessed as reduction in cell viability incubated for 48 hrs by MTT assay; format: toxicity, cell-based; how it was run: as §1

C=C1CC[C@@H]2[C@](C)(CO)[C@H](O)CC[C@@]2(C)[C@@H]1C/C=C1/C(=O)OC[C@H]1O [ANDROGRAPHOLIDE]
IC50 (SARS-CoV-2 [1]): 19000 nM | IC50 (SARS-CoV-2 [2]): 280 nM | Activity (Caco-2): 52.3 µM | Activity (SARS-CoV-2 [3]): Dde | selectivity ratio [4]: 1540 | selectivity ratio [5]: 388 | Activity (HepG2): 81.52 µM | Activity (SH-SY5Y): 13.19 µM | selectivity ratio [6]: 1310 | selectivity ratio [7]: 1000 | IC50 (SARS-CoV-2 [8]): 6580 nM | IC50 (SARS-CoV-2 [9]): 1680 nM | Activity (SARS-CoV-2 [9]; Severe acute respiratory syndrome coronavirus 2, dose 0.1-100 µg/ml, DDE = dose-dependent effect): Dde | IC50 [10]: 15000 nM | selectivity ratio [11]: 2400 | Activity (HK-2): 34.11 µM | IC50 (SARS-CoV-2 [12]): 34 nM | Activity (Calu-3): 58.03 µM | selectivity ratio [13]: 1710 | Activity [14]: 44.55 µM

CCN(CCO)CCCC(C)Nc1ccnc2cc(Cl)ccc12 (stereo unspecified) [HYDROXYCHLOROQUINE]
IC50 (SARS-CoV-2 [9]): > 50000 nM

O=C(Nc1ccc([N+](=O)[O-])cc1Cl)c1cc(Cl)ccc1O [NICLOSAMIDE]
IC50 (SARS-CoV-2 [9]): 900 nM

CCC(CC)COC(=O)[C@H](C)N[P@](=O)(OC[C@H]1O[C@@](C#N)(c2ccc3c(N)ncnn23)[C@H](O)[C@@H]1O)Oc1ccccc1 [REMDESIVIR]
IC50 (SARS-CoV-2 [2]): 2650 nM | IC50 (SARS-CoV-2 [8]): 2710 nM | IC50 (SARS-CoV-2 [9]): 43 nM | IC50 (SARS-CoV-2 [12]): 86 nM
